Data set [1] has as its system LN229-Lux cells (constitutive luciferase reporter gene). Kind of data set: constitutive luciferase reporter control assay in LN229-Lux cells. In kind it is cell-based, human. The following applies: control for inhibition of luciferase per se. In short, it runs like this: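 LN229-Lux cells carry a constitutive luciferase reporter driven by a retroviral LTR promoter. They were grown in DMEM with 10% serum, seeded at 3 × 10⁴ per well and treated with test compound in 1% DMSO medium under normoxia. Lysates were read for luminescence with luciferase substrate. Values are % of untreated control extracts, in triplicates.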
On the technique in general: Reporter assays use an easily measured gene product as a stand-in for the process of interest.

The subject of data set [2] is HIF transcriptional activity. The data set can be described thus: HIF-dependent luciferase reporter assay in LN229-V6R cells under hypoxia. The following applies: for inhibition of HIF-1 transcriptional activity (HRE-mediated luciferase) at 10 μM: one day. In kind it is cell-based, human. In short, it runs like this: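 LN229-V6R cells carry a stably integrated hypoxia/HIF-inducible luciferase reporter and were grown in DMEM with 10% serum. Cells were seeded at 3 × 10⁴ per well, held in normoxia (21% O₂, 5% CO₂) for 24 h, then given DMEM with 1% DMSO with or without test compound (2.5, 5.0, 10.0 μM). After 1 h at 37 °C, cells went to hypoxia (1% O₂) for 24 h. Cells were washed and lysed, and extract luminescence was read with luciferase substrate. Triplicates, expressed as % of untreated control.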

The next data set in a line: LogP7.4 measurement. In kind it is physicochemical. The following applies: pH 7.4; shake flask method (6a, 6g) or HPLC method (1, 6b-6f, 6h-6l). In short, it runs like this:
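Shake-flask method (OECD 107): 1-octanol and 0.2 M phosphate buffer pH 7.4 were mutually presaturated by stirring for 24 h at room temperature. 1–2 mg test compound was partitioned between 2 mL each phase, in duplicate. The aqueous phase was quantified by HPLC at 254 nm against standard curves. HPLC method (OECD 117): C₁₈ column with methanol:water:triethylamine 70:30:0.1 at 2 mL/min, calibrated with the shake-flask compounds, aniline, benzene, toluene and chlorobenzene.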

Data set [3] is described as follows: metabolic stability in mouse liver homogenate. In kind it is in vitro ADME. The following applies: mouse liver homogenate in PBS (1:2 w/v), pH 7.4. The gist of the method:
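Test compound (20 μM) was incubated at 37 °C with shaking in fresh mouse liver homogenate in PBS pH 7.4 (1/2 w/v). At set times, samples were extracted with acetonitrile, dried and reconstituted in mobile phase. They were quantified by reverse-phase C₈ HPLC with photodiode-array detection, using α-naphthoflavone (2 μM) as internal standard and standard curves linear over 1–50 μM. Run in triplicate.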

The test system of a further data set is HIF-1α. Kind of data set: HIF-1α protein levels in LN229-V6R cells under hypoxia by western blot. In kind it is cell-based, human. The note with it: 3-100 μM, hypoxia 24 hours. In short, it runs like this:
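LN229-V6R cells (2 × 10⁵) were seeded in 35 mm dishes and kept under normoxia for 24 h. Fresh DMEM with 1% DMSO and test compound (3, 6, 12, 25, 50 or 100 μM) was added, then 1 h at 37 °C in normoxia, then 24 h in hypoxia (1% O₂). Lysates in SDS loading buffer were run on a 4–12.5% gradient gel and blotted with anti-HIF-1α (1:500) and anti-β-actin (1:3,000), with HRP/ECL detection. Each blot was done at least twice.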

Structures are written as SMILES.

As a reminder, the half-life is how long it takes for the measured level to halve. Higher therefore signals slow decline.

For the compound `COc1ccc(S(=O)(=O)N(Cc2ccc3c(c2)C=CC(C)(C)O3)c2ccccc2)cc1OC` [Compound 1, 3,4-dimethoxy-N-[(2,2-dimethyl-2H-chromene-6-yl)methyl]-N-phenylbenzenesulfonamide], the “luciferase activity in LN229-Lux cells (constitutive reporter)” value in data set [1] is “reduced luciferase activity only in LN229-V6R cells under hypoxia”. Turning to `CC(C)N(Cc1ccc2c(c1)C=CC(C)(C)O2)S(=O)(=O)c1ccccn1` [Compound 6a, N-[(2,2-dimethyl-2H-chromen-6-yl)methyl]-N-(propan-2-yl)pyridine-2-sulfonamide], the “inhibition of HIF-1 transcriptional activity (HRE-mediated luciferase) at 10 μM” value (“inhibition” for short) in data set [2] is given as “completely”. For `COc1cc(CN(C(C)C)S(=O)(=O)c2ccccn2)cc2c1OC(C)(C)C=C2` [Compound 6g, N-[(8-methoxy-2,2-dimethyl-2H-chromen-6-yl)methyl]-N-(propan-2-yl)pyridine-2-sulfonamide], the “inhibition” value in data set [2] is on record as 60 ∼ 80%. Further, in the data set “LogP7.4 measurement”, the logP7.4 was 1.2 ∼ 1.3.

With `CC(C)CN(Cc1cc(O)c2c(c1)C=CC(C)(C)O2)S(=O)(=O)c1ccccn1` [Compound 6h, N-[(8-hydroxy-2,2-dimethyl-2H-chromen-6-yl)methyl]-N-(2-methylpropan-1-yl)pyridine-2-sulfonamide], in the data set “LogP7.4 measurement”, the logP7.4 is listed as 1.2 ∼ 1.3.

As for `CC(C)CN(Cc1cc(O)c2c(c1)C=CC(C)(C)O2)S(=O)(=O)c1ccncc1` [Compound 6l, N-[(8-hydroxy-2,2-dimethyl-2H-chromen-6-yl)methyl]-N-(2-methylpropan-1-yl)pyridine-4-sulfonamide], the “inhibition” value in data set [2] was 60 ∼ 80%. The half-life at 20 μM in data set [3] was in the range of 13 to 20 h. In the data set “LogP7.4 measurement”, the logP7.4 is 1.2 ∼ 1.3. For the same compound, in the data set on HIF-1α, the “concentration from which HIF-1α levels decreased dose-dependently” value came out at 25 µM.

Regarding `CO[C@H]1/C=C\C=C(/C)C(=O)NC2=CC(=O)C(NCCN(C)C)=C(C[C@@H](C)C[C@H](OC)[C@H](O)[C@@H](C)/C=C(\C)[C@@H]1OC(N)=O)C2=O` [Compound 17-DMAG, reference compound], the “luciferase activity in LN229-V6R cells (qualitative)” value in data set [2] is on record as “inhibited both reporter cell lines”. For the same compound, the “luciferase activity in LN229-Lux cells (constitutive reporter)” value in data set [1] is recorded as “inhibited both reporter cell lines”.

These data come from publication PMC3756490 (Journal of medicinal chemistry, 2012).
